ChEMBL document CHEMBL1649560, “Beta-lactamase-mediated beta-lactam resistance in Campylobacter species: prevalence of Cj0299 (bla OXA-61) and evidence for a novel beta-Lactamase in C. jejuni” (2009)
In brackets after ≈: the same amount, converted by molar mass.

Tests used:
Format in all cases: functional
[1] = tested on: Campylobacter jejuni; assay: Antibacterial activity against Campylobacter jejuni by NCCLS agar doubling dilution method
Summary of the method: (§1)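 MICs by agar doubling dilution following the NCCLS (CLSI) Campylobacter Working Group procedure, applied to ampicillin- and amoxicillin-resistant isolates from UK chicken flocks (2000–2006). C. jejuni NCTC 11168 and C. coli NCTC 11366 served as control strains. Resistance was called at an ampicillin cutoff of 8 μg/ml. Other agents were judged against Enterobacteriaceae guidelines (BSAC, CLSI).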

[2] = tested on: Campylobacter coli; assay: Antibacterial activity against Campylobacter coli by NCCLS agar doubling dilution method; summary of the method: as §1
[3] = tested on: Campylobacter jejuni; assay: Antibacterial activity against bla gene-positive and nitrocefin reaction-negative beta-lactamase harboring Campylobacter jejuni NCTC 11168 by NCCLS agar doubling dilution method
Summary of the method: (§2)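 MICs of β-lactams by agar doubling dilution following the NCCLS (CLSI) Campylobacter Working Group procedure, with C. jejuni NCTC 11168 and C. coli NCTC 11366 as controls. Isolates were from UK poultry flocks. β-Lactamase status was set by Cj0299 PCR (281-bp amplimer) and by a nitrocefin colour change of sonicated lysate within 5 min, or within 30 min on repeat.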

[4] = tested on: Campylobacter jejuni; assay: Antibacterial activity against Campylobacter jejuni isolate P270 harboring blaOXA-61::cat gene by NCCLS agar doubling dilution method
[5] = tested on: Campylobacter jejuni; assay: Antibacterial activity against bla gene-negative and nitrocefin reaction-negative beta-lactamase harboring Campylobacter jejuni isolate P835 by NCCLS agar doubling dilution method; summary of the method: as §2
[6] = tested on: Campylobacter jejuni; assay: Antibacterial activity against bla gene-negative and nitrocefin reaction-negative beta-lactamase harboring Campylobacter jejuni isolate P850 by NCCLS agar doubling dilution method; summary of the method: as §2
[7] = tested on: Campylobacter jejuni; assay: Antibacterial activity against bla gene-negative and nitrocefin reaction-negative beta-lactamase harboring Campylobacter jejuni isolate P1962 by NCCLS agar doubling dilution method; summary of the method: as §2
[8] = tested on: Campylobacter jejuni; assay: Antibacterial activity against bla gene-positive and nitrocefin reaction-positive beta-lactamase harboring Campylobacter jejuni isolate P285 by NCCLS agar doubling dilution method
Summary of the method: (§3)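 MICs by agar doubling dilution per the NCCLS (now CLSI) Campylobacter Working Group method. Isolates came from UK chicken flocks (feces, ceca or farm environment), 2000–2006. C. jejuni NCTC 11168 and C. coli NCTC 11366 served as control strains. The ampicillin resistance cutoff was 8 μg/ml; BSAC/CLSI Enterobacteriaceae guidelines were used for other agents.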

[9] = tested on: Campylobacter jejuni; assay: Antibacterial activity against bla gene-positive and nitrocefin reaction-positive beta-lactamase harboring Campylobacter jejuni isolate P286 by NCCLS agar doubling dilution method; summary of the method: as §3
[10] = tested on: Campylobacter jejuni; assay: Antibacterial activity against bla gene-positive and nitrocefin reaction-positive beta-lactamase harboring Campylobacter jejuni isolate P305 by NCCLS agar doubling dilution method; summary of the method: as §3
[11] = tested on: Campylobacter jejuni; assay: Antibacterial activity against bla gene-positive and nitrocefin reaction-positive beta-lactamase harboring Campylobacter jejuni isolate P316 by NCCLS agar doubling dilution method; summary of the method: as §3
[12] = tested on: Campylobacter jejuni; assay: Antibacterial activity against bla gene-positive and nitrocefin reaction-positive beta-lactamase harboring Campylobacter jejuni isolate P338 by NCCLS agar doubling dilution method; summary of the method: as §3
[13] = tested on: Campylobacter jejuni; assay: Antibacterial activity against Campylobacter jejuni isolate P338 harboring blaOXA-61::cat gene by NCCLS agar doubling dilution method
Summary of the method: (§4)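 Agar doubling dilution MICs (NCCLS/CLSI Campylobacter Working Group method) against Cj0299-inactivated mutants. Mutants were made by transforming the C. jejuni isolate with pCI and selecting on Mueller-Hinton agar with 10 μg/ml chloramphenicol for 3–5 days. Chromosomal insertion was confirmed by PCR with Cj0299 and cat primers.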

[14] = tested on: Campylobacter jejuni; assay: Antibacterial activity against bla gene-positive and nitrocefin reaction-positive beta-lactamase harboring Campylobacter jejuni isolate P790 by NCCLS agar doubling dilution method; summary of the method: as §3
[15] = tested on: Campylobacter jejuni; assay: Antibacterial activity against bla gene-positive and nitrocefin reaction-positive beta-lactamase harboring Campylobacter jejuni isolate P1093 by NCCLS agar doubling dilution method; summary of the method: as §2
[16] = tested on: Campylobacter jejuni; assay: Antibacterial activity against Campylobacter jejuni isolate P1093 harboring blaOXA-61::cat gene by NCCLS agar doubling dilution method; summary of the method: as §4
[17] = tested on: Campylobacter jejuni; assay: Antibacterial activity against bla gene-positive and nitrocefin reaction-positive beta-lactamase harboring Campylobacter jejuni isolate P1618 by NCCLS agar doubling dilution method; summary of the method: as §2
[18] = tested on: Campylobacter jejuni; assay: Antibacterial activity against bla gene-positive and nitrocefin reaction-positive beta-lactamase harboring Campylobacter jejuni isolate P1650 by NCCLS agar doubling dilution method; summary of the method: as §2
[19] = tested on: Campylobacter jejuni; assay: Antibacterial activity against bla gene-positive and nitrocefin reaction-positive beta-lactamase harboring Campylobacter jejuni isolate P1730 by NCCLS agar doubling dilution method; summary of the method: as §3
[20] = tested on: Campylobacter jejuni; assay: Antibacterial activity against bla gene-positive and nitrocefin reaction-negative beta-lactamase harboring Campylobacter jejuni isolate P1698 by NCCLS agar doubling dilution method; summary of the method: as §2
[21] = tested on: Campylobacter jejuni; assay: Antibacterial activity against bla gene-positive and nitrocefin reaction-negative beta-lactamase harboring Campylobacter jejuni isolate P1699 by NCCLS agar doubling dilution method; summary of the method: as §2
[22] = tested on: Campylobacter jejuni; assay: Antibacterial activity against bla gene-negative and nitrocefin reaction-positive beta-lactamase harboring Campylobacter jejuni isolate P843 by NCCLS agar doubling dilution method; summary of the method: as §2
[23] = tested on: Campylobacter jejuni; assay: Antibacterial activity against bla gene-negative and nitrocefin reaction-positive beta-lactamase harboring Campylobacter jejuni isolate P854 by NCCLS agar doubling dilution method; summary of the method: as §2
[24] = tested on: Campylobacter coli; assay: Antibacterial activity against bla gene-positive and nitrocefin reaction-positive beta-lactamase harboring Campylobacter coli isolate P321 by NCCLS agar doubling dilution method; summary of the method: as §2
[25] = tested on: Campylobacter coli; assay: Antibacterial activity against bla-positive and beta-lactamase-weakly positive Campylobacter coli isolate P1627 by NCCLS agar doubling dilution method; summary of the method: as §3
[26] = tested on: Campylobacter coli; assay: Antibacterial activity against bla gene-positive and nitrocefin reaction-positive beta-lactamase harboring Campylobacter coli isolate P1826 by NCCLS agar doubling dilution method; summary of the method: as §2

SMILES | MIC50 [1] [µg/mL] | MIC90 [1] [µg/mL] | MIC50 [2] [µg/mL] | MIC90 [2] [µg/mL] | MIC [3] [µg/mL] | MIC [4] [µg/mL] | MIC [5] [µg/mL] | MIC [6] [µg/mL] | MIC [7] [µg/mL] | MIC [8] [µg/mL] | MIC [9] [µg/mL] | MIC [10] [µg/mL] | MIC [11] [µg/mL] | MIC [12] [µg/mL] | MIC [13] [µg/mL] | MIC [14] [µg/mL] | MIC [15] [µg/mL] | MIC [16] [µg/mL] | MIC [17] [µg/mL] | MIC [18] [µg/mL] | other results
CC1(C)S[C@@H]2[C@H](NC(=O)Cc3ccccc3)C(=O)N2[C@H]1C(=O)O [PENICILLIN G] | 64 (≈ 191 µM) | 256 (≈ 766 µM) | 128 (≈ 383 µM) | 128 (≈ 383 µM) | 8 (≈ 23.9 µM) | 2 (≈ 5.98 µM) | 4 (≈ 12 µM) | 64 (≈ 191 µM) | 8 (≈ 23.9 µM) | 128 (≈ 383 µM) | 128 (≈ 383 µM) | 128 (≈ 383 µM) | 128 (≈ 383 µM) | 128 (≈ 383 µM) | 16 (≈ 47.8 µM) | 128 (≈ 383 µM) | 256 (≈ 766 µM) | 8 (≈ 23.9 µM) | 64 (≈ 191 µM) | 64 (≈ 191 µM) | MIC [19]: 64 µg/mL (≈ 191 µM); MIC [20]: < 8 µg/mL; MIC [21]: < 8 µg/mL; MIC [22]: 64 µg/mL (≈ 191 µM); MIC [23]: 256 µg/mL (≈ 766 µM); MIC [24]: 64 µg/mL (≈ 191 µM); MIC [25]: 8 µg/mL (≈ 23.9 µM); MIC [26]: 128 µg/mL (≈ 383 µM)
CO/N=C(\C(=O)N[C@@H]1C(=O)N2C(C(=O)O)=C(COC(N)=O)CS[C@H]12)c1ccco1 [CEFUROXIME] | 128 (≈ 302 µM) | 128 (≈ 302 µM) | 128 (≈ 302 µM) | 256 (≈ 603 µM) | 32 (≈ 75.4 µM) | 64 (≈ 151 µM) | 64 (≈ 151 µM) | 128 (≈ 302 µM) | 64 (≈ 151 µM) | 128 (≈ 302 µM) | 128 (≈ 302 µM) | 64 (≈ 151 µM) | 64 (≈ 151 µM) | 128 (≈ 302 µM) | 128 (≈ 302 µM) | 64 (≈ 151 µM) | 128 (≈ 302 µM) | 128 (≈ 302 µM) | 256 (≈ 603 µM) | 128 (≈ 302 µM) | MIC [19]: 128 µg/mL (≈ 302 µM); MIC [20]: 64 µg/mL (≈ 151 µM); MIC [21]: 64 µg/mL (≈ 151 µM); MIC [22]: 64 µg/mL (≈ 151 µM); MIC [23]: 128 µg/mL (≈ 302 µM); MIC [24]: 64 µg/mL (≈ 151 µM); MIC [25]: 64 µg/mL (≈ 151 µM); MIC [26]: 64 µg/mL (≈ 151 µM)
CCN1CCN(C(=O)N[C@@H](C(=O)N[C@@H]2C(=O)N3[C@@H]2SC(C)(C)[C@@H]3C(=O)O)c2ccccc2)C(=O)C1=O [PIPERACILLIN] | ≥ 512 | > 512 | 512 (≈ 989 µM) | 512 (≈ 989 µM) | 512 (≈ 989 µM) | 8 (≈ 15.5 µM) | > 256 | > 256 | > 256 | > 256 | > 256 | > 256 | > 256 | > 256 | 8 (≈ 15.5 µM) | 128 (≈ 247 µM) | 128 (≈ 247 µM) | 16 (≈ 30.9 µM) | > 512 | > 512 | MIC [2]: 512 µg/mL (≈ 989 µM); MIC [19]: > 512 µg/mL; MIC [20]: > 512 µg/mL; MIC [21]: 256 µg/mL (≈ 495 µM); MIC [22]: > 256 µg/mL; MIC [23]: > 256 µg/mL; MIC [24]: > 256 µg/mL; MIC [25]: 512 µg/mL (≈ 989 µM); MIC [26]: 512 µg/mL (≈ 989 µM)
